From PubChem BioAssay
Results filed as inconclusive are left out.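 The calls were made as follows, unless noted: active = inhibition over a set limit, the all-compound mean plus 3 SD, in both replicate runs; inconclusive = over that limit in just one replicate run; inactive = at or under that limit in both runs.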

Key:
[1] = S. cerevisiae growth inhibition in permissive medium (OD615), pilot counter-assay for S. cerevisiae lifespan shortening project, permissive growth control (AID 705;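 active = growth inhibition above 25% in both replicates, a cutoff set 3 SD above the mean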); conditions: OD615, 24 h, at 10 µM, active compounds read high
In short: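 Material: engineered DeaD yeast; compound dosing: one dose 10 µM, DMSO 0.25% final; measure: yeast growth inhibition indicated by reduced 24 h OD615; detection: OD615 turbidity read; incubation: cells pre-grown 4 h, then 24 h compound exposure, 30 °C humidified; medium: permissive synthetic complete medium with raffinose and galactose carbon sources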

[2] = S. cerevisiae growth inhibition in restrictive medium, OD615, pilot screen, restrictive growth control, yeast lifespan reduction project (AID 706;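 active = growth inhibition above a set limit, 3 SD over mean compound inhibition, in both replicates, cut at about 43% in these data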;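 also: modified DeaD lifespan yeast strain shifted to restrictive glucose medium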); conditions: OD615, 48 h, at 10 µM, active compounds read high
In short: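 material = engineered S. cerevisiae DeaD strain | medium = glucose-based CSMM-D restrictive medium | times = 4 h pre-incubation, 48 h exposure at 30 °C | technique = OD615 absorbance reading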

[3] = doxorubicin toxicity protection in MRP-1 cells – H69AR cells, CellTiter-Glo, duplicate, MRP-1 activator project, pilot screen (AID 807;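 active = viability increase at or above a cutoff of the median across tested compounds plus 3 SD, cut at about 8.5% in these data, passing the limit was not always enough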;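 also: compound pretreatment 18-22 h then 72 h combined with doxorubicin; 0% = doxorubicin alone and 100% = vehicle without doxorubicin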); conditions: H69AR viability with doxorubicin, CellTiter-Glo luminescence; at 10 µM; active compounds read high
[4] = viability of HCT116 without oncogenic beta-catenin – human colon tumor cells, pilot screen (AID 823;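 active = cell viability at or below a set limit in both duplicate runs, the limit being the all-compound median minus 4 SD, cut at about 23% in these data, passing the limit was not always enough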;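 also: 0% = wells killed by 20 µM Hyamine and 100% = untreated DMSO cell wells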); conditions: HCT116 beta-catenin knockout viability, CellTiter-Glo, 60 h; at 10 µM; active compounds read low
[5] = RAM pathway blockade in budding yeast – dse1pr::URA3 reporter, 5-FOA selection, pilot screen (AID 869);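 also: 0% = DMSO wells with no growth and 100% = 10 µM 1-NA-PP1 with full growth; RAM network block rescues cells from 5-FOA so hits raise OD615 growth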; conditions: S. cerevisiae dse1pr::URA3 5-FOA growth, OD615, 2 d; at 10 µM; active compounds read high; strain carries analog-sensitive mutant Cbk1 kinase
[6] = RAM signaling pathway blockade in yeast – S. cerevisiae, Pdr1DBD-CYC8 efflux-inhibited sensitized strain, primary screen (AID 1298;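 active = RAM network inhibition above 8.4% in each of two replicates, 3 SD over the compound average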;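 also: 0% = DMSO untreated cells without growth and 100% = 10 µM 1-NA-PP1 full growth; higher means more yeast growth rescued from 5-FOA killing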); conditions: S. cerevisiae cbk1-as DSE1-URA3 strain, 5-FOA growth OD615, 2 d; at 50 µM; active compounds read high

Cc1ccc2c(c1)c(C)c(C)n2CC(O)Cn1nc(C)cc1C (stereo not given)
inactive: growth inhibition [1] -13% | growth inhibition [2] 3.35% | viability increase [3] -4.76% | viability [4] 87.1% | inhibition [5] 2.1% | RAM network inhibition [6] 0.58%

CC(C)Sc1nc(NCc2ccco2)c2c3c(sc2n1)COC(C)(C)C3
inactive: growth inhibition [1] 3.17% | growth inhibition [2] 22.4% | viability increase [3] -8.23% | viability [4] 56% | inhibition [5] -0.26% | RAM network inhibition [6] 7.33%

O=C(Nc1nn[nH]n1)c1cccc(Oc2ccccc2)c1
inactive: growth inhibition [1] -18.5% | growth inhibition [2] 8.51% | viability increase [3] -0.81% | viability [4] 96.5% | inhibition [5] 3.22% | RAM network inhibition [6] 7.27%

COc1ccc(C2c3c(oc4ccccc4c3=O)C(=O)N2c2ccccn2)cc1OC (stereo not given)
inactive: growth inhibition [1] -10.4% | growth inhibition [2] -11.2% | viability increase [3] -6.93% | viability [4] 72.7% | inhibition [5] 2.8% | RAM network inhibition [6] 2.68%

CCOC(=O)Nc1cc(C(=O)OCC)c(C)nc1C
inactive: growth inhibition [1] -8.02% | growth inhibition [2] -10% | viability increase [3] -1.85% | viability [4] 98.7% | inhibition [5] 1.25% | RAM network inhibition [6] 0.73%

O=C(NCc1nc2ccccc2[nH]1)c1ccc(S(=O)(=O)N2CCOCC2)cc1
inactive: growth inhibition [1] -9.52% | growth inhibition [2] -0.75% | viability increase [3] -2.83% | viability [4] 85.8% | inhibition [5] 1.77% | RAM network inhibition [6] 3.06%

CC1(C)Cc2c(sc3nc(SCC(=O)N4CCOCC4)nc(N)c23)CO1
inactive: growth inhibition [1] -2.9% | growth inhibition [2] 18.3% | viability increase [3] -3.19% | viability [4] 98.9% | inhibition [5] 1.49% | RAM network inhibition [6] 0.62%

COc1ccc(N2CCN(C(=O)Cn3c(=O)[nH]c4ccsc4c3=O)CC2)cc1
inactive: growth inhibition [1] -15.3% | growth inhibition [2] -12.4% | viability increase [3] -3.44% | viability [4] 99.7% | inhibition [5] 0.99% | RAM network inhibition [6] 3.59%

CCOC(=O)C1=C(N)OC2=C(C(=O)CCC2)C1c1cccnc1 (stereo not given)
inactive: growth inhibition [1] -6.66% | growth inhibition [2] 4.47% | viability increase [3] -2.49% | viability [4] 104% | inhibition [5] 1.22% | RAM network inhibition [6] 2.44%

COc1ccc(N2CC(O)=C(c3nc(C)cs3)C2=N)cc1
inactive: growth inhibition [1] 8.87% | growth inhibition [2] 5.31% | viability increase [3] -4.67% | viability [4] 96.7% | inhibition [5] 1.6% | RAM network inhibition [6] 3.27%

CCOc1cc(C2C(C(=O)c3ccco3)=C(O)C(=O)N2CCc2ccccc2)ccc1O (stereo not given)
inactive: growth inhibition [1] -35.8% | growth inhibition [2] -4.2% | viability increase [3] -1.77% | viability [4] 97.2% | inhibition [5] 4.93% | RAM network inhibition [6] 4.16%

O=C(c1ccccn1)N1CCN(c2ccc(C(F)(F)F)cn2)CC1
inactive: growth inhibition [1] -20.7% | growth inhibition [2] -2.59% | viability increase [3] 0.37% | viability [4] 96.5% | inhibition [5] 1.64% | RAM network inhibition [6] 3.84%

Cc1cc(C)n2nc(CCc3nc4nc(C)cc(C)n4n3)nc2n1
inactive: growth inhibition [1] 3.12% | growth inhibition [2] 4.29% | viability increase [3] -1.49% | viability [4] 94.8% | inhibition [5] 0.62% | RAM network inhibition [6] 1.76%

Cc1ccccc1-c1nnc(SCC(=O)Nc2ccc(Cl)cc2)n1N
inactive: growth inhibition [1] -8.16% | growth inhibition [2] 0.61% | viability increase [3] 2.22% | viability [4] 94.5% | inhibition [5] 1.17% | RAM network inhibition [6] 5.42%

CCN(CC)C(=O)c1cn(CC)c(=O)c2cc(OC)c(OC)cc12
inactive: growth inhibition [1] -18.9% | growth inhibition [2] 2.04% | viability increase [3] -3.37% | viability [4] 103% | inhibition [5] 0.93% | RAM network inhibition [6] 2.76%

CCN1CCN(Cc2nc3c(c(=O)n(C)c(=O)n3C)n2C(C)C(C)=O)CC1 (stereo not given)
inactive: growth inhibition [1] -32.2% | growth inhibition [2] -4.38% | viability increase [3] -1.83% | viability [4] 89.7% | inhibition [5] 1.41% | RAM network inhibition [6] 4.46%

O=C(NCc1ccc(N2CCCC2=O)cc1)c1cn(CCc2ccccc2)nn1
inactive: growth inhibition [1] -5.88% | growth inhibition [2] -13.3% | viability increase [3] 1.6% | viability [4] 95.1% | inhibition [5] 1.7% | RAM network inhibition [6] 7.58%

COc1cccc(C(=O)Nc2ccc(-c3nc4ccccc4o3)c(O)c2)c1
inactive: growth inhibition [1] -13.4% | growth inhibition [2] -12.1% | viability increase [3] -4.28% | viability [4] 30.4% | inhibition [5] 3.71% | RAM network inhibition [6] 3.99%

C(=N\c1nccs1)/c1c[nH]c2ccccc12
inactive: growth inhibition [1] -17.6% | growth inhibition [2] 7.43% | viability increase [3] -4.92% | viability [4] 92.4% | inhibition [5] 2.52% | RAM network inhibition [6] 3.02%

CC1CCN(C(=O)CSc2nc(N)c3c4c(sc3n2)CN(C)CC4)CC1
inactive: growth inhibition [1] -10.2% | growth inhibition [2] 12.6% | viability increase [3] -3.86% | viability [4] 102% | inhibition [5] 0.905% | RAM network inhibition [6] 2.24%

Cc1ccc(OCCCC(=O)Nc2nncs2)cc1
inactive: growth inhibition [1] -9.25% | growth inhibition [2] -13.4% | viability increase [3] 0.75% | viability [4] 105% | inhibition [5] 1.92% | RAM network inhibition [6] 1.98%

Cc1cc(C)c(C)c(S(=O)(=O)Nc2ccccc2C(=O)NCCCn2ccnc2)c1C
inactive: growth inhibition [1] -28% | growth inhibition [2] 12.5% | viability increase [3] -5.57% | viability [4] 70.2% | inhibition [5] 0.75% | RAM network inhibition [6] 0.27%

CN(C)/C=N/c1c(C#N)cnn1-c1nc2ccccc2s1
inactive: growth inhibition [1] -9.66% | growth inhibition [2] 6.79% | viability increase [3] -3.38% | viability [4] 102% | inhibition [5] 1.28% | RAM network inhibition [6] 4.53%

Cc1ccc(C)c(S(=O)(=O)Nc2ccccc2C(=O)Nc2cc(C)on2)c1
inactive: growth inhibition [1] -32.7% | growth inhibition [2] -4.75% | viability increase [3] -3.6% | viability [4] 77.3% | inhibition [5] 2.54% | RAM network inhibition [6] 6.23%

O=C1CC(N2CCN(Cc3ccc4c(c3)OCO4)CC2)C(=O)N1Cc1ccc(N2CCCC2=O)cc1 (stereo not given)
inactive: growth inhibition [1] -28.2% | growth inhibition [2] -0.61% | viability increase [3] -1.61% | viability [4] 90.3% | inhibition [5] 2.29% | RAM network inhibition [6] 7.63%

CCN(CC)S(=O)(=O)c1ccc(NC(=O)Cn2c(=O)oc3ccccc32)cc1
inactive: growth inhibition [1] -12.3% | growth inhibition [2] -11.6% | viability increase [3] -3.33% | viability [4] 96.7% | inhibition [5] 2.38% | RAM network inhibition [6] 5.71%

O=C(CS(=O)(=O)c1cn(Cc2cccc(F)c2)c2ccccc12)N1CCCCC1
inactive: growth inhibition [1] -12.9% | growth inhibition [2] -2.79% | viability increase [3] -3.96% | viability [4] 73.2% | inhibition [5] 2.04% | RAM network inhibition [6] 3.64%

COc1ccc(-c2nnc(NC(=O)c3cc(Cl)ccc3Cl)o2)cc1
inactive: growth inhibition [1] 4.57% | growth inhibition [2] 4.36% | viability increase [3] -5.58% | viability [4] 35.9% | inhibition [5] 2.53% | RAM network inhibition [6] 8.05%

CSc1nc2ccc(NC(=O)C3CC(=O)N(Cc4ccco4)C3)cc2s1 (stereo not given)
inactive: growth inhibition [1] 4.86% | growth inhibition [2] -2.38% | viability increase [3] -5.77% | viability [4] 97.4% | inhibition [5] 1.02% | RAM network inhibition [6] 0.88%

CCOCCCNC(=O)C1CCC(CNS(=O)(=O)c2ccc(F)cc2)CC1 (stereo not given)
inactive: growth inhibition [1] -7.63% | growth inhibition [2] 6.36% | viability increase [3] -2.28% | viability [4] 95.5% | inhibition [5] 1.19% | RAM network inhibition [6] 7.28%

O=C(Nc1ccc(Cl)cc1)c1ccncc1
inactive: growth inhibition [1] -11.5% | growth inhibition [2] -3.32% | viability increase [3] 0.18% | viability [4] 106% | inhibition [5] 1.14% | RAM network inhibition [6] 6.15%

CCn1cc(C(=O)NC2CCCCCC2)c2cc(OC)c(OC)cc2c1=O
inactive: growth inhibition [1] -29.2% | growth inhibition [2] 1.87% | viability increase [3] -3.91% | viability [4] 76.3% | inhibition [5] 2.02% | RAM network inhibition [6] 4.11%

CN(C)/C=C1/Sc2ccccc2C1=O
inactive: growth inhibition [1] -13.4% | growth inhibition [2] 10% | viability increase [3] -3.51% | viability [4] 103% | inhibition [5] 1.11% | RAM network inhibition [6] -0.73%

CC(C)Sc1nc(N)c2c3c(sc2n1)CN(C)CC3
inactive: growth inhibition [1] -10.7% | growth inhibition [2] 9.69% | viability increase [3] -3.04% | viability [4] 101% | inhibition [5] 1.16% | RAM network inhibition [6] 5.2%

COCCCNC(=O)c1cc2c(=O)n(C)c3ccccc3c2n1C
inactive: growth inhibition [1] -7.96% | growth inhibition [2] -5.92% | viability increase [3] -7.13% | viability [4] 36.5% | inhibition [5] 0.345% | RAM network inhibition [6] 4.4%

COc1ccc(NC(=O)C2CCC(C)(C(=O)O)C2(C)C)cc1 (stereo not given)
inactive: growth inhibition [1] 1% | growth inhibition [2] 3.7% | viability increase [3] -0.59% | viability [4] 96% | inhibition [5] 1.27% | RAM network inhibition [6] 3.75%

Cc1cccc(N2CCN(c3nc4ccccc4n4cnnc34)CC2)c1C
inactive: growth inhibition [1] -11.7% | growth inhibition [2] -6.28% | viability increase [3] -4.42% | viability [4] 49.3% | inhibition [5] 1.89% | RAM network inhibition [6] -0.66%

S=c1nc(-c2ccccc2)n(CCCN2CCOCC2)c2c1CCCC2
inactive: growth inhibition [1] -2.74% | growth inhibition [2] 23.8% | viability increase [3] -4.35% | viability [4] 103% | inhibition [5] 0.18% | RAM network inhibition [6] 3.63%

CC1CCN(CCNC(=O)c2ccc(NC(=O)C3CCCO3)cc2)CC1 (stereo not given)
inactive: growth inhibition [1] -16.1% | growth inhibition [2] -2.63% | viability increase [3] -1.69% | viability [4] 103% | inhibition [5] 1.95% | RAM network inhibition [6] 3.74%

O=C(CN1C(=O)c2cccc3cccc1c23)N1CCN(c2ccc(F)cc2)CC1
inactive: growth inhibition [1] -26.6% | growth inhibition [2] -0.695% | viability increase [3] -2.42% | viability [4] 94.1% | inhibition [5] 2.49% | RAM network inhibition [6] 8.63%
